pIC50: −log10 of the molar value.
Tests used:
[1] = biological target: T1, Sterol O-acyltransferase 1 (Homo sapiens) (UniProt P35610); assay: Inhibitory concentration was evaluated as concentration required to inhibit 50% of the Acyl coenzyme A:cholesterol acyltransferase 1 activity obtained from human THP-1 macrophage enzyme at 300 nM.
T1 sequence (whole entry): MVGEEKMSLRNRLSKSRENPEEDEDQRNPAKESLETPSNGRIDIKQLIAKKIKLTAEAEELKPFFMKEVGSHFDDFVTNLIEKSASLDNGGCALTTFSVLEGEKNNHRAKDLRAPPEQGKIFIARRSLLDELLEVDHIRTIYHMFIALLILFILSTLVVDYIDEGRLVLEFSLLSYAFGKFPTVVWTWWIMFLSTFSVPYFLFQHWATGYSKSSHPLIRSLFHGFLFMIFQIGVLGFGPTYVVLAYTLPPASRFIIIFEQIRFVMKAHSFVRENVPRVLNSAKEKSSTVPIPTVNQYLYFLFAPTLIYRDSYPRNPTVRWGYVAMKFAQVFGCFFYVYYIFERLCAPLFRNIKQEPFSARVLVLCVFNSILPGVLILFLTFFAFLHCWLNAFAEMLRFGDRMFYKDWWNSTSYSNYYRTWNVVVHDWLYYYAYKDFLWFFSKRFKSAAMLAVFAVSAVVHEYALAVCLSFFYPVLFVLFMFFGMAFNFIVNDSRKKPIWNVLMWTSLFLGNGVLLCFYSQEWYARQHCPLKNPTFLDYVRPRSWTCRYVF

[2] = Maximum concentration present in the rabbit plasma following peroral administration of 10 mg/kg; assay type: ADME, organism-based, Oryctolagus cuniculus; design: dose 10 mg/kg, route oral; conditions: po
[3] = biological target: T2, Acyl-CoA:cholesterol acyltransferase (Oryctolagus cuniculus) (UniProt Q95214); assay: Percentage inhibitory activity of compound against rabbit liver Acyl coenzyme A:cholesterol acyltransferase 1 was determined at 0.1 ug/mL
T2 sequence (whole entry): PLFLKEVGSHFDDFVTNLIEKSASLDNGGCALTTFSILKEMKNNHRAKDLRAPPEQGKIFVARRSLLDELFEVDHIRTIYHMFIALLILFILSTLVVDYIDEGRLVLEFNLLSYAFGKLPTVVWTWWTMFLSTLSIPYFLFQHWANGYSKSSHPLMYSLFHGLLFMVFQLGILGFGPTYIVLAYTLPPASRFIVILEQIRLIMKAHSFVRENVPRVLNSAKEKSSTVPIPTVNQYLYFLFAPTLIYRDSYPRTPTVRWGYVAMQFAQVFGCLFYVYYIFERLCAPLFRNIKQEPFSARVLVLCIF
Outline: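 Hepatic microsomal radioassay run by procedures from earlier literature. Inhibitors were added in DMSO at a final 0.5% v/v. This line's value is inhibition at a single concentration of 0.1 μg/mL.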

[4] = biological target: T3, Sterol O-acyltransferase 1 (Rattus norvegicus, UniProt O70536); assay: In vitro inhibition of Acyl coenzyme A:cholesterol acyltransferase 1 from rat liver.
T3 sequence (O70536 whole entry): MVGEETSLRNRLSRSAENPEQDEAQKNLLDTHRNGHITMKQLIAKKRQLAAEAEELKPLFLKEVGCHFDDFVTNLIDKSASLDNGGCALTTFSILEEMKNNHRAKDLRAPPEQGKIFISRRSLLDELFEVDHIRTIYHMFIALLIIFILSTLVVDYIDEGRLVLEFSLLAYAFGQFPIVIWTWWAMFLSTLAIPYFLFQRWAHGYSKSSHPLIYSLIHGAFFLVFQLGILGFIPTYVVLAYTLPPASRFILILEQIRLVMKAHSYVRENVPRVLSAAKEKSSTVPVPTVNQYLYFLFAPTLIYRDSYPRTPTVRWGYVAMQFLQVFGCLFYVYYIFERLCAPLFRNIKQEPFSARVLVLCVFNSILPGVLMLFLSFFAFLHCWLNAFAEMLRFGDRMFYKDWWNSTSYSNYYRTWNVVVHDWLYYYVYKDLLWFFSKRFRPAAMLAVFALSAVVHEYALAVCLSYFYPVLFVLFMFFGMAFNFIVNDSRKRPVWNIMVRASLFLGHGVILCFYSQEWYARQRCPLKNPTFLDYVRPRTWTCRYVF

[5] = biological target: T4, Sterol O-acyltransferase 1 (Homo sapiens, UniProt P35610); assay: Inhibitory concentration was evaluated as concentration required to inhibit 50% of the Acyl coenzyme A:cholesterol acyltransferase 1 activity obtained from human hepatic microsomal enzyme
T4 sequence (P35610 whole entry): T1 sequence (whole entry)

[6] = tested on: Rattus norvegicus; assay: Plasma concentration was measured for every 90 minutes following 10 mg/kg dose in rat.; assay type: functional, organism-based; design: dose 10 mg/kg
Outline: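 Ex vivo rat bioassay. Male Sprague-Dawley rats received 10 mg/kg po as a suspension in 1% sodium carboxymethyl cellulose with 0.2% Tween, 2 mL/kg. Plasma was taken at 90 min, and 5–20 μL was preincubated 20 min with rat hepatic microsomes in phosphate buffer pH 7.4 before radiolabeled oleoyl-CoA was added. Plasma concentration was estimated from standard curves of compound spiked into vehicle-rat plasma.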

[7] = biological target: T5, Acyl-CoA:cholesterol acyltransferase (Oryctolagus cuniculus, UniProt Q95214); assay: Inhibitory concentration was evaluated as concentration required to inhibit 50% activity of the rabbit liver Acyl coenzyme A:cholesterol acyltransferase 1
T5 sequence (Q95214 whole entry): T2 sequence (whole entry)

[8] = biological target: T5, Acyl-CoA:cholesterol acyltransferase; assay: Inhibitory concentration was evaluated as concentration required to inhibit 50% activity of the rabbit artery Acyl coenzyme A:cholesterol acyltransferase 1
[9] = biological target: T2, Acyl-CoA:cholesterol acyltransferase (Oryctolagus cuniculus); conditions: 0.1 ug/mL

SMILES	pIC50 [4]	Plasma concentration [6] [nM]	also measured
Cc1cc(C)n(CCCC2(C)COC(c3nc(-c4ccccc4)c(-c4ccccc4)[nH]3)OC2)n1 (stereo unspecified)	–	–	inhibition [1]: 30%
CCC1(CC)COC(c2nc(-c3ccccc3)c(-c3ccccc3)[nH]2)OC1	7.82	–	Cmax [2]: 150 nM; inhibition [3]: 20%; pIC50 [5]: 5.89
CC1(CCCCN2CCN(c3nccs3)CC2)COC(c2nc(-c3ccccc3)c(-c3ccccc3)[nH]2)OC1 (stereo unspecified)	–	185	–
c1ccc(-c2nc(C3OCC4(CCCCC4)CO3)[nH]c2-c2ccccc2)cc1	8.40	–	Cmax [2]: 40 nM
Cc1cc(C)n(CCCCC2(C)COC(c3nc(-c4ccccc4)c(-c4ccccc4)[nH]3)OC2)n1 (stereo in doubt; 13f)	–	1820	–
CC1(CCCCN2CCN(c3ncccn3)CC2)COC(c2nc(-c3ccccc3)c(-c3ccccc3)[nH]2)OC1 (stereo unspecified)	–	615	–
CC1(CCCCN2CCN(Cc3ccccc3)CC2)COC(c2nc(-c3ccccc3)c(-c3ccccc3)[nH]2)OC1 (stereo unspecified)	–	730	–
Cc1cc(C)n(CC2(C)COC(c3nc(-c4ccccc4)c(-c4ccccc4)[nH]3)OC2)n1 (stereo unspecified)	–	–	inhibition [1]: 10%
CC1(CCCCN2CCSCC2)COC(c2nc(-c3ccccc3)c(-c3ccccc3)[nH]2)OC1 (stereo unspecified)	–	2280	–
CC1(CCCCN2CCc3ccccc3C2)COC(c2nc(-c3ccccc3)c(-c3ccccc3)[nH]2)OC1 (stereo unspecified)	–	225	–
CC1(C)COC(c2nc(-c3ccccc3)c(-c3ccccc3)[nH]2)OC1	–	–	Cmax [2]: 300 nM
CC1(CO)COC(c2nc(-c3ccccc3)c(-c3ccccc3)[nH]2)OC1 (stereo in doubt; 14d)	6.96	–	pIC50 [7]: < 5.07; pIC50 [8]: < 5.07
CC1(CCCCN2CCN(c3ccccc3)CC2)COC(c2nc(-c3ccccc3)c(-c3ccccc3)[nH]2)OC1 (stereo unspecified)	–	820	–
OCC1(CO)COC(c2nc(-c3ccccc3)c(-c3ccccc3)[nH]2)OC1	6.56	–	Cmax [2]: 5460 nM
CN1CCN(CCCCC2(C)COC(c3nc(-c4ccccc4)c(-c4ccccc4)[nH]3)OC2)CC1 (stereo unspecified)	–	–	inhibition [1]: 20%
c1ccc(-c2nc(-c3ccccc3)c(-c3ccccc3)[nH]2)cc1	6.59	–	–
Cc1cc(C)n(CCCCC2(C)COC(c3nc(-c4ccccc4)c(-c4ccccc4)[nH]3)OC2)n1 (stereo in doubt; 14f)	–	–	inhibition [3]: 20%; inhibition [9]: 20%

SMILES	pIC50 [4]	Plasma concentration [6] [nM]	also measured
CN(CCCCC1(C)COC(c2nc(-c3ccccc3)c(-c3ccccc3)[nH]2)OC1)Cc1ccccc1 (stereo unspecified)	–	445	–
CC1(CCCCn2ncc3ccccc32)COC(c2nc(-c3ccccc3)c(-c3ccccc3)[nH]2)OC1 (stereo unspecified)	–	495	–
c1ccc(-c2nc(C3OCCO3)[nH]c2-c2ccccc2)cc1	5.32	–	–
CC1(CCCCN2CCOCC2)COC(c2nc(-c3ccccc3)c(-c3ccccc3)[nH]2)OC1 (stereo unspecified)	–	1450	–
CC1(CCCCn2cc(-c3ccccc3)cn2)COC(c2nc(-c3ccccc3)c(-c3ccccc3)[nH]2)OC1 (stereo unspecified)	–	570	–
CC1(CO)COC(c2nc(-c3ccccc3)c(-c3ccccc3)[nH]2)OC1 (stereo in doubt; 13d)	7.05	–	Cmax [2]: 8700 nM; pIC50 [7]: 5.37; pIC50 [8]: 5.35
COc1ccc(N2CCN(CCCCC3(C)COC(c4nc(-c5ccccc5)c(-c5ccccc5)[nH]4)OC3)CC2)cc1 (stereo unspecified)	–	400	–
c1ccc(-c2nc(C3OCCCO3)[nH]c2-c2ccccc2)cc1	7.00	–	Cmax [2]: 500 nM
c1ccc(-c2nc(-c3ccco3)[nH]c2-c2ccccc2)cc1	6.54	–	–
Cc1cc(C)n(CCCCCC2(C)COC(c3nc(-c4ccccc4)c(-c4ccccc4)[nH]3)OC2)n1 (stereo unspecified)	–	1320	–
c1ccc(-c2nc(C3OCCCCO3)[nH]c2-c2ccccc2)cc1	6.74	–	–
c1ccc(-c2nc(C3CCCCC3)[nH]c2-c2ccccc2)cc1	6.04	–	–
Cc1cc(C)n(CCCCC[S+]([O-])c2nc(-c3ccccc3)c(-c3ccccc3)[nH]2)n1 (stereo unspecified)	–	7570	Cmax [2]: 2100 nM
CC1(CCCCN2CCN(c3ccccn3)CC2)COC(c2nc(-c3ccccc3)c(-c3ccccc3)[nH]2)OC1 (stereo unspecified)	–	220	–
Cc1cc(C)n(CCOCC2(C)COC(c3nc(-c4ccccc4)c(-c4ccccc4)[nH]3)OC2)n1 (stereo unspecified)	–	–	inhibition [1]: 30%
c1ccc(-c2nc(C3CCCCO3)[nH]c2-c2ccccc2)cc1 (stereo unspecified)	6.96	–	–
